Screening data deposited in PubChem by several laboratories.
ANO1 block – blocks the mouse calcium-activated chloride channel TMEM16A; Q8BHY3; HEK293 TMEM16A/YFP iodide influx fluorescence, ionomycin; normalized B-score (activity score, 25-100; higher = stronger inhibition) at 10 µM; hit rate 1.2% among 310,000; AID 588511;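 active = ratio plate-corrected score three or more library SD toward inhibition, starting fluorescence score within five deviations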;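 note: score derived from kinetic fluorescence span divided by baseline fluorescence per well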
Target sequence (Q8BHY3 whole entry, looked up): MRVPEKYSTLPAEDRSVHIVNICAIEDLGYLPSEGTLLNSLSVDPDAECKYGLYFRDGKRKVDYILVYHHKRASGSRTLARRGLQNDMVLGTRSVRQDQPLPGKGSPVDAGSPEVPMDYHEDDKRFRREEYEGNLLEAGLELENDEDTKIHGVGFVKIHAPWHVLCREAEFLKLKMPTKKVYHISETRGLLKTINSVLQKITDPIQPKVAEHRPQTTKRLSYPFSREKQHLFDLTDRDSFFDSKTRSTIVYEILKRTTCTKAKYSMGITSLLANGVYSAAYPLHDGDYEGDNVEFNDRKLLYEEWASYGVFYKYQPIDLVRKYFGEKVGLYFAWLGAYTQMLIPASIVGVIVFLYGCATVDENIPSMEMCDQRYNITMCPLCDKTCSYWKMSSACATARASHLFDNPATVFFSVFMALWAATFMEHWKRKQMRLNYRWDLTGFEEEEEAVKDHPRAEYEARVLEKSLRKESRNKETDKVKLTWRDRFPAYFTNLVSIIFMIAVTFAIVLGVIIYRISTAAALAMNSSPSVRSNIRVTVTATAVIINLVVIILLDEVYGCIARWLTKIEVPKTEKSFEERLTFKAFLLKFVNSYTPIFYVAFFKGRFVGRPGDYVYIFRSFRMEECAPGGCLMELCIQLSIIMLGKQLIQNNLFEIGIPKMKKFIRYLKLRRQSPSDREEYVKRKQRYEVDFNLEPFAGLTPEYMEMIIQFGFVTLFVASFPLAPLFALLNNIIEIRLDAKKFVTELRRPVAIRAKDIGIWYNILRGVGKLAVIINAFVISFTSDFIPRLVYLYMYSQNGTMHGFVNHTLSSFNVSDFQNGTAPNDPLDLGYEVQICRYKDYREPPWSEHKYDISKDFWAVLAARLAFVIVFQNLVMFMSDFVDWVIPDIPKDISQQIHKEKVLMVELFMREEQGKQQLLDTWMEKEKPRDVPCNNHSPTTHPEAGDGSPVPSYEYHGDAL
MC4R antagonist – blocks human MC4R cAMP signaling | MC4R-expressing cells, MTII-stimulated cAMP, LANCE TR-FRET | AID 540295 | hit rate 0.48% among 360,000 | inhibition, % at 6.5 µM;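 active = inhibition above its plate's cutoff, the mean of tested wells on that plate plus 3 SD, cut at about 29% in these data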;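 note: 0% = Melanotan II alone and 100% = Melanotan II plus saturating MCL0020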
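Assay system: U2OS-MC4R stable cell line; Also added: Melanotan II; Technique: Eu-cAMP/anti-cAMP TR-FRET, emission 671 nm; Times: 30-min compound, 1-h challenge, 1-h detection, room temperature.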
HTR2A ag – activates the mouse 5-HT2A serotonin receptor; P35363; CHO-K1 mHTR2A beta-arrestin complementation, luminescence; percent of 30 µM serotonin response; activation, % at 7.6 µM; hit rate 0.66% among 360,000; AID 624169;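 active = activation above a run cutoff, the mean activation of all tested compounds plus 3 SD, cut at about 14% in these data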;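 note: 0% = plate median of compound wells and 100% = 30 µM serotonin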
MIN6 prolif – induces beta-cell replication in MIN6 cells; MIN6 cells proliferation, ATPlite luminescence, 48 h; cells starved in 0.2% serum; 100% = growth in 10% serum; proliferation, % at 10 µM; hit rate 0.29% among 330,000; AID 2380;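 active = compounds whose signal lies at least 3.5 SD above the mean of all wells on their plate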;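 note: 0% = DMSO-treated cells in low-serum medium and 100% = 10% serum control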
MC4R barr agon – activates human MC4R beta-arrestin recruitment; U2OS MC4R beta-arrestin complementation, luminescence; percent of melanotan II response, DMSO zero; activation, % at 8.9 µM; hit rate 0.98% among 360,000; AID 540308;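 active = activation above a per-plate cutoff, the mean activation of sample wells on that plate plus 3 SD, cut at about 8% in these data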
TMEM16A act – mouse TMEM16A channel activation, primary screen | HEK293 TMEM16A/YFP-H148Q/I152L, iodide quench fluorescence; stronger effect = lower value | B-score at 10 µM | hit rate 0.3% among 340,000 | AID 623877;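 active = fluorescence-ratio B-score plate-corrected deviation score at least 3 library SD below zero, with starting fluorescence score within 5 deviations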;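 note: channel opened by trigger with iodide after compound preincubation; score built on the fluorescence ratio of max minus min over baseline; more negative score means more quench and so TMEM16A activation or potentiation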
OPRM1 ag – counter-screen for mouse HTR2A agonists: human mu opioid receptor agonists | hit rate 5.3% among 2,300 | shares compounds with HTR2A ag | activation, % at 9.3 µM | U2OS OPRM1 beta-arrestin PathHunter, luminescence; DMSO 0%, DAMGO 9.3 µM 100%;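 active = mean activation above the mean of DMSO-only wells plus 3 SD, cut at about 0.5% in these data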
HTR2A ag conf – mouse HTR2A agonism confirmed | shares compounds with HTR2A ag | CHO-K1 PathHunter beta-arrestin recruitment, luminescence; DMSO 0%, 30 µM serotonin 100% | activation, % at 7.6 µM | hit rate 19% among 2,300 | AID 624381;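 active = mean activation across triplicates above the hit threshold derived in the original primary screen, cut at about 15% in these data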
Numbers without * were called inactive. A selection: hits, their analogues and other compounds. The true share with any hit is near 3.4%.

For COc1cccc(C(=O)Nc2nnc(C(C)C)s2)c1 the results were ANO1 block inactive, MC4R antagonist -3, HTR2A ag 22*, MIN6 prolif -2, MC4R barr agon -3, TMEM16A act inactive, OPRM1 ag 0 and HTR2A ag conf -3.
COc1ccc2oc(C(=O)OCC(=O)N(CCC#N)c3ccccc3)c(C)c2c1 was read as ANO1 block inactive, MC4R antagonist -6, HTR2A ag 9, MIN6 prolif -1, MC4R barr agon -3 and TMEM16A act inactive.
C=CCOc1cccn2c(N(C)C(=O)c3ccccc3F)c(CC)nc12 was read as MC4R antagonist 1, HTR2A ag 16*, MC4R barr agon -1, OPRM1 ag 0 and HTR2A ag conf -2.
Screening CC1CCN(C(=O)CCC(=O)Nc2ccc([N+](=O)[O-])cc2)CC1 returned MC4R antagonist -7, HTR2A ag 9 and MC4R barr agon 0.
O=C(CN1CCN(Cc2ccccc2F)C1=O)NCCc1ccc(Cl)cc1 was read as ANO1 block inactive, MC4R antagonist 6, HTR2A ag 16*, MIN6 prolif 0, MC4R barr agon 0, TMEM16A act inactive, OPRM1 ag -1 and HTR2A ag conf -7.
For Cc1ccccc1CN1CCN(C(=O)c2ccco2)CC1 the results were ANO1 block inactive, MC4R antagonist 14, HTR2A ag 25*, MIN6 prolif 5, MC4R barr agon 0, TMEM16A act inactive, OPRM1 ag 0 and HTR2A ag conf 85*.
COc1ccc(C(=O)NNC(=S)NC(=O)c2ccco2)cc1 was read as ANO1 block inactive, MC4R antagonist 6, HTR2A ag 1, MIN6 prolif -1, MC4R barr agon -2 and TMEM16A act inactive.
`Cc1cccc(N2C(=O)N3[C@H]4c5ccccc5OC[C@@H]4[C@@H](c4ccccc4)[C@@]3(C)C2=O)c1` gave MC4R antagonist 7, HTR2A ag 2, MIN6 prolif -6, MC4R barr agon -2 and TMEM16A act inactive.
N#CCCN(Cc1ccccc1)C(C(=O)NC1CCCCC1)c1cc2ccccc2o1 (centres undefined) was read as HTR2A ag -9.
`O=C(CN1C(=O)CCSc2ccc(S(=O)(=O)N3CCOCC3)cc21)Nc1cccc(F)c1` gave ANO1 block inactive, MC4R antagonist -1, HTR2A ag 2, MIN6 prolif -1, MC4R barr agon -1 and TMEM16A act inactive.
Screening CC(C)C[C@H]1C(=O)N2CCC[C@H]2[C@]2(O)O[C@](NC(=O)[C@@H]3C=C4c5cccc6[nH]c(Br)c(c56)CC4N(C)C3)(C(C)C)C(=O)N12 (some centres undefined) returned ANO1 block inactive, MC4R antagonist 16, HTR2A ag 41*, MIN6 prolif -8, MC4R barr agon -1, TMEM16A act inactive, OPRM1 ag 0 and HTR2A ag conf 127*.
`COc1cc(C(=O)NCCN2C(=O)S/C(=C\c3cccs3)C2=O)cc(OC)c1OC` gave ANO1 block inactive, MC4R antagonist 10, HTR2A ag 0, MIN6 prolif -3, MC4R barr agon -2 and TMEM16A act inactive.
OC(COCC1COc2ccccc2O1)CN1CCN(c2ccccc2F)CC1 (centres undefined) was read as ANO1 block inactive, MC4R antagonist -2, HTR2A ag 15*, MIN6 prolif -2, MC4R barr agon 4, TMEM16A act inactive, OPRM1 ag 0 and HTR2A ag conf 36*.
For Cc1ccc(CN2CCN(C(=O)c3ccco3)CC2)cc1 the results were ANO1 block inactive, MC4R antagonist -3, HTR2A ag 43*, MIN6 prolif -1, MC4R barr agon 3, TMEM16A act inactive, OPRM1 ag -1 and HTR2A ag conf 121*.
`O=C(CN1CCN(c2ccccc2O)CC1)Nc1cc(S(=O)(=O)N2CCCC2)ccc1Cl` gave MC4R antagonist 3, HTR2A ag -4, MIN6 prolif -1, MC4R barr agon -4 and TMEM16A act inactive.
O=C(NC1CCC(O)CC1)c1ccc(NS(=O)(=O)c2cccc([N+](=O)[O-])c2)cc1 (centres undefined) was read as MC4R antagonist 8, HTR2A ag 15*, MIN6 prolif -1, MC4R barr agon 0, OPRM1 ag 0 and HTR2A ag conf -4.
`CCc1ccc(CCC(=O)Nc2ccc(Cl)cc2)o1` gave ANO1 block inactive, MC4R antagonist -4, HTR2A ag -2, MIN6 prolif -1, MC4R barr agon -1 and TMEM16A act inactive.
O=C(Cn1c(=O)cnc2ccccc21)Nc1cccc(S(=O)(=O)N2CCOCC2)c1 was read as MC4R antagonist 7, HTR2A ag -1, MIN6 prolif 0, MC4R barr agon -2 and TMEM16A act inactive.
Screening O=C(O)c1ccccc1Nc1ccnc(C(F)(F)F)c1 returned ANO1 block inactive, MC4R antagonist 0, HTR2A ag 19*, MIN6 prolif -3, MC4R barr agon -1, TMEM16A act inactive, OPRM1 ag -1 and HTR2A ag conf -1.
For COc1cccc(N2CCN(C(=O)CN3C(=O)NC(C)(c4ccc5ccccc5c4)C3=O)CC2)c1 (centres undefined) the results were ANO1 block inactive, MC4R antagonist 15, HTR2A ag 0, MIN6 prolif -3, MC4R barr agon -3 and TMEM16A act inactive.
For C#CCOCCOCCOCCNc1nc(N2CCOCC2)nc(N2CCN(C(=O)CCCCCCCCCCNC(=O)[C@H]([C@@H](C)CC)n3cc(CCCCN=C(N)N)nn3)CC2)n1 the results were ANO1 block inactive, MC4R antagonist 3, HTR2A ag -8, MIN6 prolif -4, MC4R barr agon -1 and TMEM16A act inactive.
`O=C(C[n+]1ccccc1)N/N=C/c1cc(Br)ccc1O` gave ANO1 block inactive, MC4R antagonist 8, HTR2A ag -14, MIN6 prolif -4, MC4R barr agon -2 and TMEM16A act inactive.
COc1cc(-c2ccc3c(=O)c4ccccc4n(C)c3c2)cc(OC)c1OC was read as ANO1 block inactive, MC4R antagonist 8, HTR2A ag 18*, MIN6 prolif -1, MC4R barr agon 0, TMEM16A act inactive, OPRM1 ag 0 and HTR2A ag conf 1.
Screening COc1ccc2c(c1)C(O)C(CO)C(C(=O)O)C2 (centres undefined) returned MC4R antagonist 2, HTR2A ag 16*, MC4R barr agon 0, TMEM16A act inactive, OPRM1 ag -1 and HTR2A ag conf -3.
`Cc1ccc(Cn2cc(CN3CC(N4CCSCC4)CS3(=O)=O)nn2)cc1` (centres undefined) gave HTR2A ag 9.
